Only a selection was taken, and hits are over-represented in it overall.
HCT116 bCat-KO – primary screen for growth suppressors in beta-catenin knockout HCT116 cells (colon tumor, human); HCT116 beta-catenin knockout viability, CellTiter-Glo, 60 h; hits give low values; viability, % at 10 µM; 140,000 tested, 1.5% active; AID 818, 2007;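 active = viability at or under a set limit, the compound median less 4 SD, cut at about 6% in these data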
H69AR inhibit – proliferation blockers of H69AR lung cancer cells, primary screen, cell-based, human, 86K library; H69AR lung tumor viability, ATP luminescence, 72 h; hits give low values; viability, % at 10 µM; 85,000 tested, 6% active; AID 598, 2007;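 active = viability at or below 40%; inactive = viability above 40%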;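 also: multidrug resistant small cell line overexpressing MRP-1 efflux transporter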
HCT116 PTEN-null – growth suppression of PTEN-null HCT116, primary screen, cell-based, CellTiter-Glo; HCT116 PTEN-null viability, 60 h; hits give low values; viability, % at 10 µM; 140,000 tested, 1.2% active; AID 827, 2007;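 active = viability at or below a set limit, 4 SD under the median of all tested compounds, cut at about 3.7% in these data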;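 also: PTEN knockout HCT116 line with beta catenin targeted HCT116 as companion control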
HUVEC prolif 384 – inhibitors of HUVEC proliferation, primary screen, cell-based, 384-well; viability, % at 10 µM (by protocol); CellTiter-Glo luminescence, 72 h; hits give low values; 86,000 tested, 1.1% active;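 active = viability at or below 30%; inactive = viability above 30%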
Lung fibro prol – antiproliferative effect on LL 47 fibroblasts – human, LL 47 cells, CellTiter-Glo luminescence, primary screen | LL 47 human lung fibroblast viability, ATP luminescence; hits give low values | viability, % at 10 µM | 85,000 tested, 1.1% active | AID 719, 2007;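 active = viability at or below 50% in the single dose screen; inactive = viability above 50%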;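 also: compound exposure lasted 72 h before the ATP readout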
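Benchmarks: Cell-only wells, no compound | Test system: LL 47 human lung fibroblasts, passage 12 or lower | Input: 1,150 cells/well | Measured by: CellTiter-Glo luminescence measuring cellular ATP | Medium: IMEM, 15% FBS supplement | Schedule: Overnight attachment after seeding, then 72 h compound exposure at 37 °C | Doses: Compound addition at 0.1% DMSO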
Hits are given with their value; - = inactive; . = not tested or not shown.

SMILES	HCT116 bCat-KO	H69AR inhibit	HCT116 PTEN-null	HUVEC prolif 384	Lung fibro prol
COc1cc2c(cc1OC)C(c1ccc(-c3ccc(Cl)c(Cl)c3)o1)=NCC2	4.1	19	2.8	-	-
Cc1noc(C)c1S(=O)(=O)Nc1ccc(C(=O)N2CCc3ccccc3C2)cc1	-	.	-	.	.
Cn1c(=O)c2c(nc(Oc3ccc4c(c3)OCO4)n2Cc2ccc(Br)cc2)n(C)c1=O	.	18	.	22	30
Cc1cccc(C)c1NC(=O)COc1ccc2c(C)c(Cc3ccccc3)c(=O)oc2c1	-	.	-	.	.
Cc1cccc(CSc2cccc3cccnc23)c1	4.9	.	2.8	.	.
CCc1cc2c(=O)n(Cc3ccco3)c(SCC(=O)N3CCCc4ccccc43)nc2s1	-	-	-	-	-
c1ccc(Nc2nc(N3CCCCC3)nc(N3CCCCC3)n2)cc1	-	-	-	-	-
Cc1ccc2nc(NC(=O)C3CCCN(S(=O)(=O)c4cccnc4)C3)sc2c1 (centres undefined)	-	28	-	-	-
O=C(CN1C(=O)COc2ccccc21)N1CCc2ccccc2C1	-	-	-	-	3.1
COC(=O)c1cc(=O)nc2sc(-c3cccs3)nn12	-	-	-	-	-
CC(C)Cn1c(C(C)C)nc([N+](=O)[O-])c1S(=O)(=O)c1ccc(F)cc1	2.1	.	2.4	.	.
OC(COCc1ccc(Cl)cc1)CN1CCN(CC(O)COCc2ccc(Cl)cc2)CC1 (centres undefined)	5.5	-	-	-	-
CC1CCCC(C)N1S(=O)(=O)c1ccc(S(=O)(=O)NCc2ccccc2)cc1 (centres undefined)	-	36	-	-	46
O=C(CN1CCN(S(=O)(=O)c2ccc(Br)cc2)CC1)Nc1ccc2c(c1)OCCO2	-	17.1	-	-	-
CCCCCn1c(N2CCC(Cc3ccccc3)CC2)nc2c1c(=O)[nH]c(=O)n2C	.	20	.	7.5	-
N#Cc1cc2sc3nnc(-c4ccncc4)n3c2cc1C#N	-	29	-	-	45
COc1ccc(-c2noc(CSc3nnc(Cc4ccccc4)n3-c3ccc(Cl)cc3)n2)cc1	-	13	-	-	-
C/C(=N\NC(=S)NCc1ccccc1)c1ccccc1	-	.	-	.	.
O=S(=O)(/N=C(/Nc1ccc(F)c(F)c1F)c1ccccc1)c1ccccc1	-	.	-	.	.
CC1CC(N(C(=O)c2ccco2)c2ccccc2)c2ccccc2N1 (centres undefined)	-	15	-	-	-
Cc1cccc(N(C(=O)C(F)(F)F)C(C(=O)NC2CCCCC2)c2cccs2)c1 (centres undefined)	-	.	-	.	.
O=S(=O)(Cc1ccccc1)c1cnc2ccccc2n1	-	7.1	-	-	-
CCC1(C)OC(=O)NN(c2ccc(C)cc2)C1(C)O (centres undefined)	-	.	-	.	.
CN(c1cccc(NC(=O)CN(c2cccc(Cl)c2)S(=O)(=O)c2ccccc2)c1)S(C)(=O)=O	-	.	-	.	.
O=C(CSc1ncnc2c1cnn2-c1ccccc1)Nc1ccc2c(c1)OCO2	-	37	-	-	-
SMILES	HCT116 bCat-KO	H69AR inhibit	HCT116 PTEN-null	HUVEC prolif 384	Lung fibro prol
CCOC(=O)c1c(NC(=O)CSc2nc3nc(C)cc(C)n3n2)sc(CC)c1C	-	.	-	.	.
CCCCc1nc2ccccc2c(=O)n1NC(=O)c1c(O)c2cccc3c2n(c1=O)CCC3	.	-	.	-	-
c1ccc(-c2noc(-c3ccc4c(c3)OCO4)n2)nc1	-	23	-	29	-
O=C(Nc1cccnc1)c1ccc(COc2cc(Cl)ccc2Cl)o1	-	37.2	-	-	-
N#Cc1cnn(-c2ncnc3sc(-c4ccccc4)cc23)c1N	-	36	-	-	-
CC(C)c1ccc(O)c(NC(=O)c2ncn[nH]2)c1	-	-	-	-	-
CC(C)[C@H](NC(=O)c1ccccc1)C(=O)OCC(=O)N1CC2(C)CC1CC(C)(C)C2 (some centres undefined)	-	.	-	.	.
COc1ccc(OC)c(N=c2ssnc2Cl)c1	-	.	-	.	.
COc1ccccc1NS(=O)(=O)c1cc(NC(=O)/C=C/c2cccs2)ccc1N1CCOCC1	-	.	-	.	.
COc1ccc(NC(=O)Cn2nnc(C(=O)NCc3ccccc3)c2N)cc1Cl	-	28	-	-	-
CCOC(=O)c1cc(C#N)c(SCc2cccc3ccccc23)nc1C	-	-	-	-	-
CC(NC(=O)c1cccs1)c1nnc(SCc2ccc(Cl)cc2Cl)n1C (centres undefined)	-	.	-	.	.
COCCn1c(SCC(=O)N2CCCc3ccccc32)nc2cccnc21	-	19.0	-	-	-
CCN1/C(=C(\O)c2ccccc2)C(=O)c2ccccc2S1(=O)=O	-	33	-	-	-
COCCn1c(-c2ccc(OC(F)(F)C(F)C(F)(F)F)cc2)nc2c1c(=O)[nH]c(=O)n2CC(C)C (centres undefined)	-	39.4	-	-	-
COc1ccc(NC(=O)CSc2nnc(CNC(=O)COc3ccc(Cl)cc3)o2)c(OC)c1	-	-	-	-	44
C=CCn1nnc2sc3c(c2c1=O)CCC(C)C3 (centres undefined)	-	-	-	-	-
Cc1ccc(-c2nn(-c3cc(Cl)ccc3[N+](=O)[O-])c(=O)c3ccccc23)cc1C	-	.	-	.	.
O=C(NC(CSCc1ccccc1)C(=O)N/N=C/c1ccc(O)cc1O)c1ccc([N+](=O)[O-])cc1 (centres undefined)	2.9	30	3.0	7.6	25
CN(Cc1ccccc1)S(=O)(=O)c1ccc(S(=O)(=O)N(Cc2ccc(F)cc2)C2CCCC2)cc1	-	32	-	-	-
Cc1ccc2sc(NC(=O)CN3C(=O)CCC3=O)nc2c1C	-	-	-	-	-
O=C1C(=O)c2c(C(=O)c3ccccc3)coc2-c2ccccc21	1.8	0.5	1.5	3.2	36
Cc1c(CCOC(=O)C2C3CC4CC(C3)CC2C4)sc[n+]1CC(=O)c1ccc(Br)cc1 (centres undefined)	-	0.9	-	2.6	-
Cn1cc(C(=O)c2ccc(Cl)cc2Cl)cc1C(=O)N/N=C(\N)COc1ccc(F)cc1	-	24.6	-	-	-
COc1ccc(NS(=O)(=O)c2ccc(N3CCCC3)c(NC(=S)Nc3cccc(S(=O)(=O)N(C)C)c3)c2)cc1	-	.	-	.	.
SMILES	HCT116 bCat-KO	H69AR inhibit	HCT116 PTEN-null	HUVEC prolif 384	Lung fibro prol
CCCCC(=O)Nc1ccc(Cl)cn1	-	-	-	-	-
O=C(CCCNC(=O)/C(=C/c1ccccc1F)NC(=O)c1ccccc1)OCc1ccccc1	-	.	-	.	.
Cc1cccc(-c2nc(CN3CCCC(C(=O)NC4CCCCCC4)C3)c(C)o2)c1 (centres undefined)	-	40	-	-	-
Cc1c(C(=O)Nc2ccccc2)sc2nc[nH]c(=O)c12	-	.	-	.	.
Cc1cc(NCCN2CCOCC2)n2nc(C)c(-c3ccc(Cl)cc3)c2n1	-	12	-	-	-
O=c1oc2c(CN3CCCCC3)c(O)ccc2cc1-c1nc2ccccc2[nH]1	.	-	.	-	-
COc1cc2c(cc1NC(=O)CSc1nc3ccc(C)cc3[nH]1)oc1ccccc12	-	.	-	.	.
CCCCN(CCCC)c1nc2ccccc2nc1NS(=O)(=O)c1ccc(NC(C)=O)cc1	-	12	-	-	-
COc1ccc(C2C(C(=O)OC3CCCCC3)=C(C)Nc3nnnn32)c(OC)c1OC (centres undefined)	-	7.3	-	-	-
Cc1ccc(NC(=O)Cn2c(=O)oc3cc(S(=O)(=O)N4CCC(C)CC4)ccc32)cc1C	-	17	-	-	-
O=C(Nc1cccc(Cl)c1)Nc1nnc(CSCCOc2ccc(Cl)cc2)s1	4.2	.	-	.	.
N#Cc1ccsc1NC(=O)COC(=O)c1cc2ccccc2cc1O	-	.	-	.	.

Compound activity deposited in PubChem by SRMLSC.
